TAAR1 antag: human TAAR1 antagonists, primary screen, Fluo-8 calcium fluorescence, CHO RD-HGA16 cells. antagonist. inhibition, % at 3 µM. hit rate 1.5% among 360,000;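 active = inhibition above a per-plate cutoff, the mean inhibition of test compounds on that plate plus 3 SD, cut at about 49% in these data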;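 note: 0% = DMSO plus EC80 beta-PEA response and 100% = DMSO alone without agonist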
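Test system – hTAAR1-expressing CHO RD-HGA16 cells, Gα16-coupled · Also added – β-PEA at EC80 concentration, post-compound challenge · Compound – 3 µM, single point · Incubation – dye loading 75 min at 37 °C, then 30 min room temperature · Measured by – Fluo-8 intracellular calcium dye fluorescence, real-time kinetic reads · Benchmarks – vehicle and agonist controls · Replicates – singlicate, one well per test compound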
MC4R barr agon: MC4R agonists recruiting beta-arrestin, primary screen, cell-based, luminescence, agonist arm of biased-ligand search; Melanocortin receptor 4 (Homo sapiens), P32245; U2OS MC4R beta-arrestin complementation; percent of melanotan II response, DMSO zero; activation, % at 8.9 µM; hit rate 0.98% among 360,000; AID 540308, 2011;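 active = activation above a per-plate cutoff, the mean activation of sample wells on that plate plus 3 SD, cut at about 8% in these data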
MC4R antag cAMP: MC4R antagonists of cAMP signaling, primary screen, cell-based, TR-FRET, antagonist arm of biased-ligand search; MC4R-expressing cells, MTII-stimulated cAMP, LANCE TR-FRET; hit rate 0.48% among 360,000; AID 540295, 2011; inhibition, % at 6.5 µM;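 active = inhibition above its plate's cutoff, the mean of tested wells on that plate plus 3 SD, cut at about 29% in these data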;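 note: 0% = Melanotan II alone and 100% = Melanotan II plus saturating MCL0020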
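Assay system: U2OS cells stably expressing human melanocortin 4 receptor (MC4R) / Dosing: 6.5 µM / Timing: compound 30 min, challenge 1 h, detection 1 h / Measured by: Eu-cAMP/anti-cAMP TR-FRET, emission 671 nm / Replicates: singlicate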
B2AR ag: beta2AR agonists driving receptor internalization, primary screen, cell-based, FAP fluorogen, flow cytometry. Beta-2 adrenergic receptor (Homo sapiens), P07550. Am2.2-beta2AR cells. response, % (test concentration not listed). hit rate 0.43% among 340,000;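 active = response above a set limit, near 3 SD of response in nonfluorescent compounds, cut at about 42% in these data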
Target sequence (P07550 whole entry, looked up): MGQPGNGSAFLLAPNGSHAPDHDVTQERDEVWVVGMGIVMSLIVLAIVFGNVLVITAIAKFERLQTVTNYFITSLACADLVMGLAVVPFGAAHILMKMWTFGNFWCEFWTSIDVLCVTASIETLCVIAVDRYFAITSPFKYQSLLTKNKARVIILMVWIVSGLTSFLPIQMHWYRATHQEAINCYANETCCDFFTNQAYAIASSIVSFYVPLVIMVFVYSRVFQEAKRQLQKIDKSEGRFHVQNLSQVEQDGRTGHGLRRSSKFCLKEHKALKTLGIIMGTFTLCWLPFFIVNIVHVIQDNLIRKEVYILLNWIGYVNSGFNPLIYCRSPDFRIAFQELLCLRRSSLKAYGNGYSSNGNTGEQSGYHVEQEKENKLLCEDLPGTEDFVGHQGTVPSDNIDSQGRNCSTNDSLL
m5-HT2A agonist: mouse Htr2a agonists via beta-arrestin recruitment, primary screen, cell-based, luminescence; hit rate 0.66% among 360,000; CHO-K1 mHTR2A beta-arrestin complementation; percent of 30 µM serotonin response; AID 624169, 2012; activation, % at 7.6 µM; 5-hydroxytryptamine receptor 2A (Mus musculus), P35363;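 active = activation above a run cutoff, the mean activation of all tested compounds plus 3 SD, cut at about 14% in these data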;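 note: 0% = plate median of compound wells and 100% = 30 µM serotonin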
TAAR1 agonist: human TAAR1 agonists, primary screen, Fluo-8 calcium fluorescence, CHO RD-HGA16 cells; Trace amine-associated receptor 1 (Homo sapiens), Q96RJ0; activation, % at 3 µM; AID 624467, 2012; hit rate 0.99% among 360,000; vehicle wells 0%, saturating PEA agonist 100%;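 active = activation above the mean activation of all test compounds in the run plus 3 SD, cut at about 38% in these data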
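Test system: RD-HGA16 (CHO) cells co-expressing Gα16 and hTAAR1 / Benchmarks: DMSO vehicle as 0%, PEA at EC100 as 100% / Repeats: no replicates (n 1) / Measure: % activation from peak over basal fluorescence ratio, DMSO-to-PEA scaled / Timing: 17-24 h plating, Fluo-8 75 min 37 °C, 30 min RT / Technique: kinetic Fluo-8 calcium fluorescence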
TAAR1 nonsel count: nonselective antagonists in TAAR1 counter-screen cells, counter-screen for hTAAR1 antagonist project, cell-based, fluorescence, calcium; shares compounds with TAAR1 antag; counterscreen cell line, antagonist mode; inhibition, % at 3 µM; hit rate 77% among 2,400; in the data active = inhibition above about 22%;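 note: CHO-Ga16 host cells stimulated with ATP at an EC80 level; 0% = agonist EC80 plus vehicle and 100% = vehicle without agonist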
TAAR1 ant conf: human TAAR1 antagonists, retest of hits, confirmation, cell-based, fluorescence; shares compounds with TAAR1 antag; TAAR1-expressing cells, fluorescence antagonist read-out; inhibition, % at 3 µM; hit rate 40% among 2,400; in the data active = inhibition above about 49%;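 note: CHO-Ga16 host cells challenged with agonist PEA near its EC80; 0% = agonist at EC80 plus vehicle and 100% = vehicle with no agonist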
Ga16 nonsel ag: calcium activation in Ga16-expressing cells, counter-screen for TAAR1 antagonist project, cell-based, fluorescence; AID 651953, 2012; shares compounds with TAAR1 antag; activation, % at 3 µM; hit rate 18% among 2,400; agonist counterscreen; in the data active = activation above about 12%;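 note: 0% = vehicle wells and 100% = saturating stimulus response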
TAAR1 ag counter: TAAR1 activation by candidate antagonists – cell-based, fluorescence, counter-screen for TAAR1 antagonist project | shares compounds with TAAR1 antag | hTAAR1 cell line, agonist mode | hit rate 2% among 2,400 | activation, % at 3 µM; in the data active = activation above about 37%;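 note: CHO cells stably expressing TAAR1 with calcium dye readout; 0% = DMSO vehicle and 100% = full agonist response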
Starred values were filed as active, the others as inactive; nt = no result shown. An excerpt weighted towards active compounds, which were near 4.3% of everything screened.

SMILES	TAAR1 antag	MC4R barr agon	MC4R antag cAMP	B2AR ag	m5-HT2A agonist	TAAR1 agonist	TAAR1 nonsel count	TAAR1 ant conf	Ga16 nonsel ag	TAAR1 ag counter
CC(C)=N/N=C1/NC(=O)C(c2ccc(Cl)cc2)S1 (configuration not stated)	55*	2	8	6	-3	27	1	-3	3	3
Cn1nc(C(C)(C)C)cc1C(=O)N1CCCC(C)(C(=O)NS(=O)(=O)C2CC2)C1 (configuration not stated)	-4	-1	5	nt	4	2	nt	nt	nt	nt
Cc1ccc(Cl)cc1N1CCN(C(=O)CSc2nnc3n2C(C)(C)Cc2ccccc2-3)CC1	60*	-3	8	6	6	19	44*	48	11	6
Cc1cccc(-c2ccc3[nH]c4c(c3c2)CCN2C[C@H]3[C@H](C)ON(C)[C@H]3C[C@@H]42)c1	15	1	-5	nt	8	12	nt	nt	nt	nt
COc1ccc(C)cc1NC(=O)CSc1ccc(-c2ccco2)nn1	-8	-4	8	-12	4	3	nt	nt	nt	nt
COc1ccc(N(CC(=O)NCCSCc2ccc(C)cc2)S(=O)(=O)c2ccccc2)cc1	69*	-2	12	7	-10	6	37*	56*	7	3
C#CCOCCOCCOCCNc1nc(N2CCN(C(=O)[C@H](CC(N)=O)n3cc(C(N)[C@H](C)CC)nn3)CC2)nc(N2CCN(C(=O)[C@H](CC(N)=O)n3cc(C(N)[C@@H](C)CC)nn3)CC2)n1 (some centres not stated)	9	-1	1	1	-3	14	nt	nt	nt	nt
CC(C)C(=O)Nc1ccc(Nc2ccccc2)cc1	2	-1	1	3	-4	6	nt	nt	nt	nt
O=C(CNCc1ccccc1Cl)Nc1cc(S(=O)(=O)N2CCOCC2)ccc1Cl	34	1	4	10	4	22	nt	nt	nt	nt
CCCC[C@@H]1Cc2[nH][nH]c(=O)c2[C@H](c2ccc(C(C)C)cc2)O1	4	nt	nt	nt	1	0	nt	nt	nt	nt
CCC1CN(C(=O)N2CCC(C(=O)NCCc3ccccc3OC)CC2)c2ccccc2O1 (configuration not stated)	75*	-5	-1	15	3	13	29*	54*	11	15
COc1ccc(NC(=O)CN(C)C(=O)c2cc(-c3ccc(Cl)cc3)nc3ccccc23)cc1	67*	-2	4	1	1	8	30*	42	9	6
CCOc1ccc(NC(=O)C2CC(=O)N(CC)C(=Nc3ccc4c(c3)OCO4)S2)cc1 (configuration not stated)	48	3	4	16	1	12	nt	nt	nt	nt
Fc1ccc(-n2cc(-c3ccccc3)c3c(N4CCOCC4)ncnc32)cc1	67*	-3	-1	13	-13	8	15	36	7	17
CCOC(=O)c1c(C)[nH]c(C(=O)OCc2ccc(C)cc2)c1C	-1	0	16	3	3	1	nt	nt	nt	nt
Cc1ccc(C)c(Nc2cc(C(=O)NCc3cccnc3)c3ccccc3n2)c1	50*	2	-3	-10	-6	13	22*	44	9	7
C=CCN(C(=O)C1CC(=O)N(C2CCCC2)C1)c1nc(-c2ccc(S(C)(=O)=O)cc2)cs1 (configuration not stated)	78*	0	2	26	7	33	38*	65*	18*	30
O=C(O)c1ccc(COc2ccccc2C=C2C(=O)c3ccccc3C2=O)cc1	75*	-1	22	4	4	30	37*	54*	11	23
C=CCOc1ccccc1CN1CCCCCC1	11	-2	8	5	6	0	nt	nt	nt	nt
O=C(C(Sc1ccccc1)c1ccccc1)N1CCN(c2ccccc2F)CC1 (configuration not stated)	50*	0	-1	5	-2	6	17	36	7	8
COc1ccc(OCC(=O)NNC(=O)c2cccnc2)cc1	-8	-3	-1	-3	4	1	nt	nt	nt	nt
COc1ccc(-c2ccc(SCC(=O)Nc3cccc(C(C)=O)c3)nn2)cc1OC	53*	-2	6	6	6	10	24*	27	6	2
COc1ccc(CCNC(=O)c2ccccc2NC(=O)C2=C(C)OCCS2)cc1OC	70*	0	11	7	3	15	30*	51*	10	15
CC(C)(C)NC(=O)CCN(/N=C/c1ccccc1O)C1=NS(=O)(=O)c2ccccc21	59*	-1	6	18	3	19	25*	44	12*	11
FC(F)(F)Oc1ccccc1C(c1nnnn1-c1ccc2c(c1)OCCO2)N1CCN(C/C=C/c2ccccc2)CC1 (configuration not stated)	0	nt	nt	nt	-5	1	nt	nt	nt	nt
CC(=O)NC12CC3CC(C1)CC(C(=O)Nc1cccc(S(=O)(=O)N4CCCCCC4)c1)(C3)C2	9	-2	5	6	-1	1	nt	nt	nt	nt
CC(=O)c1cccc(NC(=O)C2Cc3c(-c4cccc(C(N)=O)c4)ccnc3O2)c1 (configuration not stated)	8	0	4	nt	0	4	nt	nt	nt	nt
COC(=O)C1=C(C)N(Cc2ccc(C(F)(F)F)cc2)C(=NCc2ccccc2)NC1c1ccccc1 (configuration not stated)	51*	nt	nt	nt	nt	34	36*	32	18*	36
N=c1c2c(ncn1Cc1ccco1)Oc1c(ccc3ccccc13)C2c1ccccc1 (configuration not stated)	58*	-2	21	23	3	0	14	14	6	35
O=C(CCN1C(=O)/C(=C/c2cccs2)SC1=S)Nc1cccc(O)c1	72*	3	-5	2	-4	28	47*	60*	16*	18

High-throughput results (PubChem BioAssay)
